Results of several laboratories.
Each line is one published result; the experiments were not run side by side.
Target: Serine/threonine-protein kinase PLK3 (PLK3, Homo sapiens, UniProt Q9H4B4)

Compound | assay | conditions | endpoint | result
O=C1Nc2ccc(Cl)cc2C1=Cc1cc(Cl)c(O)c(Cl)c1 | cell-free assay | 0.5 µM | remaining signal | 98.2%
FC(F)(F)c1ccc2c(c1)nc(-c1cccnc1)n2C1CC1 | cell-free assay, competition with immobilised ligand | 1 µM | remaining binding | 100%
CC(C)c1ccc(NC(=O)c2cccs2)c(-c2nc3ccccc3[nH]c2=O)c1 | enzyme activity, inhibitor | 1 µM | activity vs control | 97%
Cc1sc(C(=O)NC2COC2)cc1-n1cc(NC(=O)Nc2c(F)cccc2Cl)cn1 | enzyme activity, inhibitor | 10 µM | remaining activity | 102%
O=c1cc(N2CCOCC2)oc2c(-c3ccccc3)cccc12 | cell-free assay | 0.5 µM | remaining signal | 71.9%
N#CC1(c2ccccn2)CCN(Cc2cc(C(=O)N3CCCC3)c(=O)n3ccccc23)CC1 | cell-free assay, competition with immobilised ligand | 1 µM | remaining binding | 100%
CCN(CC)CCNC(=O)c1c(C)[nH]c(/C=C2\C(=O)Nc3ccc(F)cc32)c1C | enzyme activity, inhibitor | 10 µM | inhibition | -4%
Cc1ccc(NC(=O)c2ccc(C)c(C(F)(F)F)c2)cc1C#Cc1nn(C2CCC(O)CC2)c2ncnc(N)c12 (stereo not shown) | cell-free assay | 10 µM | remaining signal | 93%
Cc1ccc(C(=O)Nc2ccc(CN3CCN(C)CC3)c(C(F)(F)F)c2)cc1C#Cc1cnc2cccnn12 | enzyme activity, inhibitor | 23.5 nM | remaining activity | 89%
COc1cc(Cl)c(C(=O)N[C@@H](CN[C@H]2CC[C@@H](N)CC2)Cc2ccc(C#N)cc2)cc1-c1ccc(CN[C@H](C)c2ccc(C)cc2)o1 | enzyme activity, inhibitor | 1 µM | remaining activity | 105%
O=C(N1CCS(=O)(=O)CC1)N1C[C@H](c2ccc(OC(F)(F)F)cc2)C[C@H](c2nc(C3CC3)no2)C1 | cell-free assay, competition with immobilised ligand | 1 µM | remaining binding | 98%
Nc1ncnc2occ(-c3ccc(NC(=O)Nc4cc(C(F)(F)F)ccc4F)cc3)c12 | cell-free assay, inhibitor | 20 µM | remaining signal | 0.05%
CCS(=O)(=O)c1cc2cc(C[C@@](O)(CC(C)(C)c3ccc(F)cc3C(N)=O)C(F)(F)F)[nH]c2cn1 | cell-free assay, competition with immobilised ligand | 1 µM | remaining binding | 99%
CCCOc1ccc(OC)c(F)c1C(=O)c1ccc(C(=O)N[C@@H]2CNC[C@H]2NC(=O)c2ccc3[nH]ncc3c2)cc1 | enzyme activity, inhibitor | 10 µM | remaining activity | 119%
CCOC(=O)c1cc2cc(-c3cc(C(=O)NCc4ccc(C(=O)O)cc4)nn3C)ccc2[nH]1 | cell-free assay, competition with immobilised ligand | 0.1 µM | remaining binding | 70%
CNC(=O)c1cc(Oc2ccc(NC(=O)Nc3ccc(Cl)c(C(F)(F)F)c3)cc2)ccn1 | enzyme activity, inhibitor | 10 µM | inhibition | -14%
COc1cc(-c2cc(-c3ccc(N4CCNCC4)cc3)cnc2C)cc(OC)c1OC | enzyme activity, inhibitor | 0.1 µM | inhibition | 4%
Cc1ccc(Nc2nccc(N(C)c3ccc4c(C)n(C)nc4c3)n2)cc1S(N)(=O)=O | enzyme activity, inhibitor | 0.3 µM | inhibition | -9%
C[C@@]1(Cc2ccc(C#N)cc2)C(=O)N(c2cc(Cl)cc(Cl)c2)c2ncc(C(=O)NC3(c4nc(C5CCC5)no4)CC3)n21 | cell-free assay, competition with immobilised ligand | 1 µM | remaining binding | 100%
CC/C(=N\NC(=O)NCc1cccc(O)c1)c1ccc(O)c(C)c1O | enzyme activity, inhibitor | 0.1 µM | inhibition | 2.5%
COc1cc2ncnc(Nc3ccc(Oc4ccccc4)cc3C)c2cc1OC | enzyme activity, inhibitor | 1 µM | inhibition | -1%
CN1CCN(c2cnc3c(C4CCN(C(=O)c5ccc(OC(F)(F)F)cc5N)CC4)ncnc3c2)CC1 | cell-free assay, competition with immobilised ligand | 1 µM | remaining binding | 100%
COc1cc2c(Nc3ccc(Br)cc3F)ncnc2cc1OCC1CCN(C)CC1 | cell-free assay | 0.5 µM | remaining signal | 95%
CN([C@@H]1CCc2c(CC(=O)O)c3cc(S(C)(=O)=O)ccc3n2C1)S(=O)(=O)c1ccc(F)cc1 | cell-free assay, competition with immobilised ligand | 1 µM | remaining binding | 70%
O=C(CSc1nc2nccnc2c(=O)n1CCc1ccccc1)Nc1nccs1 | enzyme activity, inhibitor | 10 µM | inhibition | 4%
